Activity calls are given as the source filed them. The rule behind the calls is not given here.
What was measured:
[1] = tested on: Brain; test: Neuronal activity in Wistar rat brain dorsomedial hyphalamic nucleus assessed as c-Fos-immunoreactive neurons at 0.1 ug/ul, icv after 2 hrs by immunohistochemistry analysis; type: functional, tissue-based
Procedure, shortened: (§1)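 Adult male Wistar rats (250-300 g) were acclimated for one week and handled twice daily. An ICV cannula was placed about 2 h before dosing. Compound was given ICV in 10 µL 0.9% saline; saline-only controls (n = 3). After 2 h, rats were perfused with 4% formaldehyde (pH 9.5). Coronal 30 µm sections were stained with rabbit anti-c-Fos (1:5000, 18 h, RT), biotinylated goat anti-rabbit, ABC and DAB, with thionin counterstain. Immunoreactive cells were counted in fixed areas; Student's t-test, p<0.05.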

[2] = tested on: Brain; test: Neuronal activity in Wistar rat brain reuniens nucleus assessed as c-Fos-immunoreactive neurons at 0.1 ug/ul, icv after 2 hrs by immunohistochemistry analysis; type: functional, tissue-based; procedure, shortened: as §1
[3] = tested on: Brain; test: Neuronal activity in Wistar rat brain anterior hyphalamic area assessed as c-Fos-immunoreactive neurons at 0.1 ug/ul, icv after 2 hrs by immunohistochemistry analysis; type: functional, tissue-based; procedure, shortened: as §1
[4] = tested on: Brain; test: Neuronal activity in Wistar rat brain dorsal intermediate nucleus assessed as c-Fos-immunoreactive neurons at 0.1 ug/ul, icv after 2 hrs by immunohistochemistry analysis; type: functional, tissue-based; procedure, shortened: as §1
[5] = tested on: Rattus norvegicus; test: Neurotoxicity in Wistar rat at 100 ng/kg, iv; type: toxicity, organism-based; settings: in vivo, 0.0001 mg/kg
Procedure, shortened: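 Given peripherally at 100 ng/kg through an intravenous catheter placed in Wistar rats anaesthetised with chloral hydrate (7%, 350 mg/kg ip), to test passage across the blood-brain barrier; behaviour was then observed.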

[6] = tested on: Rattus norvegicus; test: Neurotoxicity in Wistar rat assessed as convulsion at 10 ng/kg, icv after 5 mins; type: toxicity, organism-based; settings: in vivo, icv_or_intrathecal, 1e-05 mg/kg
Procedure, shortened: (§2)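 Adult male Wistar rats (250-300 g, acclimated one week) received 10 ng/kg ICV in 0.9% saline through a cannula placed about 2 h earlier. Behaviour was observed afterwards, including convulsions, piloerection and eye signs. Sensorimotor reflexes were scored by righting reflex and wire suspension test, with follow-up to recovery at 80 min.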

[7] = tested on: Rattus norvegicus; test: Neuronal activity in Wistar rat brain lateral septal nucleus dorsal assessed as c-Fos-immunoreactive neurons at 0.1 ug/ul, icv after 2 hrs by immunohistochemistry analysis; type: functional, tissue-based; procedure, shortened: as §1
[8] = tested on: Rattus norvegicus; test: Neurotoxicity in Wistar rat assessed as tonic clonic crises at 10 ng/kg, icv up to 10 mins; type: toxicity, organism-based; settings: in vivo, icv_or_intrathecal, 1e-05 mg/kg; procedure, shortened: as §2
[9] = tested on: Thalamus; test: Neuronal activity in Wistar rat brain paraventricular nucleus of thalamus assessed as c-Fos-immunoreactive neurons at 0.1 ug/ul, icv after 2 hrs by immunohistochemistry analysis; type: functional, tissue-based; procedure, shortened: as §1
[10] = tested on: Rattus norvegicus; test: Neurotoxicity in Wistar rat assessed as localized diffuse piloerection on head at 10 ng/kg, icv up to 10 mins; type: toxicity, organism-based; settings: in vivo, icv_or_intrathecal, 1e-05 mg/kg; procedure, shortened: as §2
[11] = tested on: Rattus norvegicus; test: Neurotoxicity in Wistar rat assessed as localized diffuse piloerection around neck at 10 ng/kg, icv up to 10 mins; type: toxicity, organism-based; settings: in vivo, icv_or_intrathecal, 1e-05 mg/kg; procedure, shortened: as §2
[12] = tested on: Hippocampus; test: Neuronal activity in Wistar rat brain hippocampus assessed as c-Fos-immunoreactive neurons at 0.1 ug/ul, icv after 2 hrs by immunohistochemistry analysis; type: functional, tissue-based; procedure, shortened: as §1
[13] = tested on: Hypothalamus; test: Neuronal activity in Wistar rat brain paraventricular nucleus of hypothalamus assessed as c-Fos-immunoreactive neurons at 0.1 ug/ul, icv after 2 hrs by immunohistochemistry analysis; type: functional, tissue-based; procedure, shortened: as §1
[14] = tested on: Rattus norvegicus; test: Neuronal activity in Wistar rat brain piriform cortex assessed as c-Fos-immunoreactive neurons at 0.1 ug/ul, icv after 2 hrs by immunohistochemistry analysis; type: functional, tissue-based; procedure, shortened: as §1
[15] = tested on: Rattus norvegicus; test: Neuronal activity in Wistar rat brain rhomboid nucleus assessed as c-Fos-immunoreactive neurons at 0.1 ug/ul, icv after 2 hrs by immunohistochemistry analysis; type: functional, tissue-based; settings: Rhomboidal nucleus; procedure, shortened: as §1
[16] = tested on: Rattus norvegicus; test: Neurotoxicity in Wistar rat assessed as loss of sensor motor reflexes at 10 ng/kg, icv after 30 mins by wire suspension test; type: toxicity, organism-based; settings: in vivo, icv_or_intrathecal, 1e-05 mg/kg, 0.5 h; procedure, shortened: as §2
[17] = tested on: Rattus norvegicus; test: Neurotoxicity in Wistar rat assessed as partial closing of eyelids with porphyrin accumulation at 10 ng/kg, icv after 10 mins up to 30 mins; type: toxicity, organism-based, Eyelid; settings: in vivo, icv_or_intrathecal, 1e-05 mg/kg; procedure, shortened: as §2

N=C(CCc1c[nH]cn1)O[C@H]1O[C@H](CO)[C@@H](O)[C@H](O)[C@H]1O [POLYBIOSIDE]
Activity [1]: Active
Activity [2]: Active
Activity [3]: Active
Activity [4]: Active
Activity [5]: Toxic
Activity [6]: Toxic
Activity [7]: Active
Activity [8]: Toxic
Activity [9]: Active
Activity [10]: Toxic
Activity [11]: Toxic
Activity [12]: Active
Activity [13]: Active
Activity [14]: Active
Activity [15]: Active
Activity [16]: Toxic
Activity [17]: Toxic
